# Results pooled from the literature.
# Target: Ephrin type-A receptor 2 (EPHA2, Homo sapiens, UniProt P29317)
SMILES,read-out,action,technique,tested at,endpoint,result
N#Cc1ccc(NC(=O)Nc2ccccc2)cc1,cell-free assay,,competition with immobilised ligand,25 µM,remaining binding,100%
Cc1ccc(NC(=O)c2ccnc(C(F)(F)F)c2)cc1-c1cc(OCCO)nc(N2CCOCC2)c1,binding,,competition with immobilised ligand,1 µM,remaining binding,63%
COc1ccc2oc(-c3ccc4nc(N)oc4c3)c/c(=N\c3ccccc3NC(=O)CCN)c2c1,binding,,,1 µM,remaining binding,99%
COc1ccc2[nH]c3c4[nH]c5ccc(OC)cc5c4c4c(c3c2c1)C(=O)NC4=O,binding,,competition with immobilised ligand,1 µM,remaining binding,85%
C1=C/COCc2cc(ccc2OCCN2CCCC2)Nc2nccc(n2)-c2cccc(c2)COC/1,binding,,,0.1 µM,remaining binding,100%
C=CC(=O)N1CCC[C@@H](n2nc(-c3ccc(Oc4ccccc4)cc3)c3c(N)ncnc32)C1,enzyme activity,inhibitor,,1 µM,inhibition,4%
CCCCC(=O)Nc1ccc(-c2ccc3ncn(CCC)c(=O)c3c2)cn1,binding,,competition with immobilised ligand,0.5 µM,remaining binding,100%
Cc1cc(O)c(-c2ccc([C@@H](C)CN(C)C)cc2)c2c1[nH]c(=O)c1sccc12,cell-free assay,inhibitor,,0.1 µM,inhibition,-2.28%
C=CC(=O)N1CCC([C@@H]2CCNc3c(C(N)=O)c(-c4ccc(Oc5ccccc5)cc4)nn32)CC1,cell-free assay,,,1 µM,inhibition,10%
C#Cc1cnc(Nc2ccnc(CO)c2)nc1Nc1ccccc1S(C)(=O)=NC#N (stereo not shown),cell-free assay,,,1 µM,remaining signal,70%
